In the library only some 5.3% were active in any assay of this set; here they are far more common.
T cruzi repl: inhibitors of intracellular T. cruzi growth, primary screen, luminescence, NIH3T3 host cells. AID 1885, 2009. inhibition, % (no concentration beside the values). T. cruzi beta-gal in NIH3T3, 90 h. 300,000 compounds, 1.4% hits;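 active = mean inhibition across valid replicates above about 55%, limit read from the data; inconclusive = mean below that limit but half or more replicates reach it; inactive = mean below it, under half of replicates reach it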;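 also: signal also drops with host cell toxicity which is not excluded here; 0% = plate median of DMSO wells and 100% = zero luminescence signal; higher percent means less beta-gal luminescence so fewer parasites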
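Incubation – ≥90 h infection period, 3 h prior cell attachment · System – NIH/3T3 fibroblasts plus reporter T. cruzi · Doses – compound pinned at 50 nL/well, DMSO · Read-out basis – percent inhibition of parasite-derived β-gal signal · Signal – luminescent β-galactosidase signal after 60 min lysis · Also added – 5000 T. cruzi trypomastigotes/well · Medium – Low-serum DMEM with 2% FBS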
Mdm2 MdmX PPI: inhibitors of human Mdm2-MdmX association, primary screen, cell-based, luminescence, split luciferase, SaOS-2, uHTS. Protein Mdm4 (Homo sapiens) + E3 ubiquitin-protein ligase Mdm2 (Homo sapiens), …. SaOS-2 split-luciferase Mdm2/MdmX complementation. inhibition, % at 8 µM. 330,000 compounds, 3% hits. AID 485346, 2010;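 active = inhibition of at least 50% at 8 µM in the primary screen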
Target sequence (O15151 whole entry, looked up): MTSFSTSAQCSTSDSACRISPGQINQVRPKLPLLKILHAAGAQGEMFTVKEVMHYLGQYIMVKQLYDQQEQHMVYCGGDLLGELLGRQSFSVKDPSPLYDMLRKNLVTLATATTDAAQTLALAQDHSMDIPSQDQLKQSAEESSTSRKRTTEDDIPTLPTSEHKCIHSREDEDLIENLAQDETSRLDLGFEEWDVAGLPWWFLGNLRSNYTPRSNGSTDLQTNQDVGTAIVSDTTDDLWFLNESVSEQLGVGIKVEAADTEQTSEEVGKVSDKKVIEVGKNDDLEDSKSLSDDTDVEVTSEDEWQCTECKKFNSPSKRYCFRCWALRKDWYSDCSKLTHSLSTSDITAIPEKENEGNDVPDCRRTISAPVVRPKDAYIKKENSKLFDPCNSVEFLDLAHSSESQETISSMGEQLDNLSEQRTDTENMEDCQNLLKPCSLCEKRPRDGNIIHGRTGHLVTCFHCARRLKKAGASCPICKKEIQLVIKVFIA
Target sequence (Q00987 whole entry, looked up): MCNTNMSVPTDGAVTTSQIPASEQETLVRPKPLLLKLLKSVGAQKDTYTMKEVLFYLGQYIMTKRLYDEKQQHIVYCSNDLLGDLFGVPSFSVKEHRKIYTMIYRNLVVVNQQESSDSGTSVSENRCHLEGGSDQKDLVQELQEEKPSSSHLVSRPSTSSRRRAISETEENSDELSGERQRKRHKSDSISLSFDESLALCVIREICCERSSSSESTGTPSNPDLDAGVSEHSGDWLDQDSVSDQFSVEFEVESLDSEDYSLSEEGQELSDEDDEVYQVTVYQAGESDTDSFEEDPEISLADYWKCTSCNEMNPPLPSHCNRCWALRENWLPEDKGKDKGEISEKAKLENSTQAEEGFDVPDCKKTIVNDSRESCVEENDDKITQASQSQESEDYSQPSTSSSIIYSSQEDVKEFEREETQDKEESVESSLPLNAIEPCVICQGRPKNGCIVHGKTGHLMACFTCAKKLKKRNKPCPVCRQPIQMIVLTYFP
NLRP3 yeast inh: NALP3 inflammasome inhibitors in reconstituted yeast, primary screen, luminescence, uHTS. AID 2825, 2010. Yeast reconstituted NLRP3/ASC/caspase-1, beta-gal luminescence, 24 h. 330,000 compounds, 0.39% hits. inhibition, % at 10 µM;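 active = inhibition of 50% or more; inactive = inhibition below 50%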;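 also: plate controls were induced DMSO wells for no effect and uninduced yeast grown without galactose for full effect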
CSC inhib: cancer stem cell viability inhibitors, primary screen, luminescence. inhibition, % at 7.5 µM. AID 2717, 2010. cancer stem cell-like cells viability. 300,000 compounds, 1.1% hits; in the data active = inhibition above about 75%; inconclusive = no clear call, values can overlap the other calls; tested in HMLE shEcad cells
Calb FLC: C. albicans growth inhibition with fluconazole, primary screen, CaCi-2 strain, Alamar Blue fluorescence. 300,000 compounds, 0.57% hits. AID 1979, 2009. growth inhibition, % (no concentration beside the values). C. albicans CaCi-2 + fluconazole, 48 h;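 active = growth inhibition above about 58% in most replicates, limit read from the data, passing the limit was not always enough; inconclusive = exactly half the replicates above a set limit; inactive = most replicates below a set limit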;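 also: all wells also contain fluconazole at 8 µg/ml as a sub-toxic cotreatment; 0% = median of DMSO wells and 100% = median of geldanamycin control wells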
Beta cell apopt: inhibitors of cytokine-induced beta cell apoptosis, primary screen, luminescence. INS-1E cytokine-induced death, ATP luminescence, 48 h; percent of positive-control rescue, neutral wells zero. protection from apoptosis, % (no concentration beside the values). 300,000 compounds, 0.8% hits. AID 435005, 2010;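 active = Every replicate reaches about 75%, or at least half do and their mean reaches it too, limit read from the data; inconclusive = At least half of replicates reach the limit but their mean does not; inactive = Under half of replicates reach the limit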;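 also: 0% = cytokine-treated negative control wells and 100% = positive control rescue; higher means more ATP so stronger rescue from cytokine killing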
Mdm2 MdmX conf: Mdm2-MdmX complex disruptors, retested hits, confirmation, luminescence, single concentration. 10,000 compounds, 55% hits. shares compounds with Mdm2 MdmX PPI. inhibition, % at 8 µM. Mdm2-MdmX binding, luminescent assay; in the data active = inhibition above about 40%
FLuc counter: full-length luciferase signal inhibition, confirmation, counter-screen for Mdm2/MdmX interaction inhibitor project, cell-based, single concentration, SaOS-2 | AID 504607, 2011 | inhibition, % at 8 µM | shares compounds with Mdm2 MdmX PPI | 6,200 compounds, 77% hits | SaOS-2 full-length luciferase counterscreen, luminescence;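 active = mean inhibition at 8 µM reaching about 37%, which flags the compound as non-specific, limit read from the data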;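 also: p53-null SaOS-2 cells with luciferase driven by a doxycycline-inducible promoter; compound on cells about two nights before reading with doxycycline added after day one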
An asterisk follows results filed as active; ? = inconclusive; / = no result given.

SMILES	T cruzi repl	Mdm2 MdmX PPI	NLRP3 yeast inh	CSC inhib	Calb FLC	Beta cell apopt	Mdm2 MdmX conf	FLuc counter
O=C(NCc1ccc(F)cc1)c1cccc2c1C(=O)c1ccc(N3CCOCC3)cc1S2(=O)=O	/	12	8	-2	/	-6	/	/
Cc1cc(N2CCN(C)CC2)nc2ccc(NC(=O)c3ccc4c(c3)OCO4)cc12	/	55*	-1	19	/	-13	17	/
COc1ccc(OC)c(-n2c(CNC3CCN(Cc4ccccc4)CC3)nc3ccccc3c2=O)c1	15	7	7	1	1	-2	/	/
O=C1/C(=N\S(=O)(=O)c2cccs2)C([n+]2ccc(CCCc3ccccc3)cc2)=C([O-])c2ccccc21	28	83*	32	93*	-4	104*	52*	41*
Cc1ccc(S(=O)(=O)c2nnn3c2nc(NC2CCN(Cc4ccccc4)CC2)c2ccccc23)cc1C	59*	64*	23	21	5	/	39	52*
COc1ccc(-c2cc(C)no2)cc1S(=O)(=O)Nc1cccc(C)c1	27	20	11	13	30	3	/	/
Clc1ccc(-n2nnnc2-c2cnc3ccc(Cl)cc3c2-c2ccccc2)cc1	44	61*	9	65	3	6	38	/
CCN(CC)c1ccc(-c2sc(Nc3ccccc3)n[n+]2-c2ccc(F)cc2)cc1	29	29	17	2	42	32	/	/
Cc1ccc(-n2nc3ccc(N)cc3n2)cc1C	7	-134	21	18	1	/	/	/
Cc1ccc2cc(CN(CC3CCCO3)C(=O)NC3CCCCC3)c(=O)[nH]c2c1C (centres undefined)	14	3	5	-4	?	-3	/	/
O=[N+]([O-])c1ccc(-c2nc(-c3cccs3)c(-c3cccs3)[nH]2)cc1	48	56*	-10	-4	1	32	15	/
Nc1nc(N)nc(-c2ccccc2-c2nc(N)nc(N)n2)n1	-7	0	7	-4	7	-7	/	/
Oc1[nH]c2c(Cl)cc(Cl)cc2c1N=NC(=S)NCC1CCCO1 (centres undefined)	44	98*	24	/	97*	52	45*	50*
O=C(O)c1cc(O)ccc1N=Nc1ccccc1	5	1	9	3	-3	-6	/	/
COc1cccc(NC(=O)CN(C)C(=O)c2cccc(S(=O)(=O)N3CCN(c4ccccc4)CC3)c2)c1	4	27	18	22	-1	9	/	/
CCOc1ccc2nc(N3CCCC(C(=O)NCCCN4CC(C)CC(C)C4)C3)sc2c1 (centres undefined)	49	53*	13	-7	-22	/	21	/
C/C(=N\NC(=O)c1ccc(Cl)c(Cl)c1)c1ccc(Br)s1	70*	68*	-9	-10	-7	24	55*	47*
O=C(NC[C@@H]1CC[C@@H](Cc2ccc(-c3ccccc3)cc2)O1)Nc1ccc(Br)cc1	/	-4	/	/	/	/	/	/
Cc1ccc(Cl)cc1N1CCN(S(=O)(=O)c2cc3c(cc2C)NC(=O)CO3)CC1	20	3	13	16	-6	2	/	/

Assay outcomes: PubChem, several laboratories
